# From ChEMBL document CHEMBL5058577, “EUbOPEN Chemogenomics Library 2 (Multiplex)” (2022)
# Tested on: Fibroblast
# Experiment: Multiplex assay against human fibroblast
# Format: toxicity, cell-based
# Outline: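 Live cells carried four stains from seeding: Hoechst33342, BioTracker Green Microtubule Cytoskeleton Dye, MitoTracker Red and Annexin V Alexa Fluor 680. They were imaged on a CQ1 microscope at 37°C and 5% CO2 after compound addition. Using CellPathfinder machine-learning gating, cells were split into Hoechst high-intensity objects or normal cells, normal cells into healthy, pyknosed or fragmented nuclei, and pyknosed cells into mitotic or apoptotic; tubulin, mitochondrial-mass and membrane-permeability phenotypes are per cents of healthy-nucleus cells.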
# [1] = 12 h, 1 µM, compound concentration 1 uM, replicate 1
# [2] = 12 h, 1 µM, compound concentration 1 uM, replicate 2
# [3] = 12 h, 10 µM, compound concentration 10 uM, replicate 1
# [4] = 12 h, 10 µM, compound concentration 10 uM, replicate 2
# [5] = 24 h, 1 µM, compound concentration 1 uM, replicate 1
# [6] = 24 h, 1 µM, compound concentration 1 uM, replicate 2
# [7] = 24 h, 10 µM, compound concentration 10 uM, replicate 1
# [8] = 24 h, 10 µM, compound concentration 10 uM, replicate 2
# [9] = 48 h, 1 µM, compound concentration 1 uM, replicate 1
# [10] = 48 h, 1 µM, compound concentration 1 uM, replicate 2
# [11] = 48 h, 10 µM, compound concentration 10 uM, replicate 1
# [12] = 48 h, 10 µM, compound concentration 10 uM, replicate 2
compound,measurement,setting,value
CC(=O)NCCc1c(Cc2ccccc2)[nH]c2ccccc12 [LUZINDOLE],Population Apoptotic (%),[1],41%
same,Population Fragmented Nuclei (%),[1],15%
same,Population Healthy Nuclei (%),[1],65%
same,Population Hoechst High Intensity Objects (%),[1],1%
same,Population Membrane Permeable-Phenotype (%),[1],2%
same,Population Mitochondria Different-Phenotype (%),[1],7%
same,Population Mitotic Cells (%),[1],58%
same,Population Normal (%),[1],98%
same,Population Pyknosed Nuclei (%),[1],18%
same,Population Tubulin-Different-Phenotype (%),[1],30%
same,Total Cell Count,[1],129
same,Population Apoptotic (%),[2],40%
same,Population Fragmented Nuclei (%),[2],25%
same,Population Healthy Nuclei (%),[2],39%
same,Population Hoechst High Intensity Objects (%),[2],4%
same,Population Membrane Permeable-Phenotype (%),[2],9%
same,Population Mitochondria Different-Phenotype (%),[2],11%
same,Population Mitotic Cells (%),[2],59%
same,Population Normal (%),[2],95%
same,Population Pyknosed Nuclei (%),[2],34%
same,Population Tubulin-Different-Phenotype (%),[2],50%
same,Total Cell Count,[2],134
same,Population Apoptotic (%),[3],19%
same,Population Fragmented Nuclei (%),[3],15%
same,Population Healthy Nuclei (%),[3],69%
same,Population Hoechst High Intensity Objects (%),[3],2%
same,Population Membrane Permeable-Phenotype (%),[3],2%
same,Population Mitochondria Different-Phenotype (%),[3],7%
same,Population Mitotic Cells (%),[3],80%
same,Population Normal (%),[3],97%
same,Population Pyknosed Nuclei (%),[3],15%
same,Population Tubulin-Different-Phenotype (%),[3],42%
same,Total Cell Count,[3],140
same,Population Apoptotic (%),[4],21%
same,Population Fragmented Nuclei (%),[4],26%
same,Population Healthy Nuclei (%),[4],59%
same,Population Membrane Permeable-Phenotype (%),[4],13%
same,Population Mitochondria Different-Phenotype (%),[4],4%
same,Population Mitotic Cells (%),[4],78%
same,Population Pyknosed Nuclei (%),[4],13%
same,Population Tubulin-Different-Phenotype (%),[4],32%
same,Total Cell Count,[4],105
same,Population Apoptotic (%),[5],54%
same,Population Fragmented Nuclei (%),[5],21%
same,Population Healthy Nuclei (%),[5],61%
same,Population Hoechst High Intensity Objects (%),[5],0%
same,Population Membrane Permeable-Phenotype (%),[5],0%
same,Population Mitochondria Different-Phenotype (%),[5],3%
same,Population Mitotic Cells (%),[5],45%
same,Population Normal (%),[5],99%
same,Population Pyknosed Nuclei (%),[5],16%
same,Population Tubulin-Different-Phenotype (%),[5],13%
same,Total Cell Count,[5],134
same,Population Apoptotic (%),[6],45%
same,Population Fragmented Nuclei (%),[6],25%
same,Population Healthy Nuclei (%),[6],47%
same,Population Hoechst High Intensity Objects (%),[6],5%
same,Population Membrane Permeable-Phenotype (%),[6],8%
same,Population Mitochondria Different-Phenotype (%),[6],8%
same,Population Mitotic Cells (%),[6],54%
same,Population Normal (%),[6],94%
same,Population Pyknosed Nuclei (%),[6],26%
same,Population Tubulin-Different-Phenotype (%),[6],50%
same,Total Cell Count,[6],137
same,Population Apoptotic (%),[7],47%
same,Population Fragmented Nuclei (%),[7],15%
same,Population Healthy Nuclei (%),[7],67%
same,Population Hoechst High Intensity Objects (%),[7],2%
same,Population Membrane Permeable-Phenotype (%),[7],1%
same,Population Mitochondria Different-Phenotype (%),[7],5%
same,Population Mitotic Cells (%),[7],52%
same,Population Normal (%),[7],97%
same,Population Pyknosed Nuclei (%),[7],17%
same,Population Tubulin-Different-Phenotype (%),[7],29%
same,Total Cell Count,[7],138
same,Population Apoptotic (%),[8],23%
same,Population Fragmented Nuclei (%),[8],27%
same,Population Healthy Nuclei (%),[8],59%
same,Population Hoechst High Intensity Objects (%),[8],3%
same,Population Membrane Permeable-Phenotype (%),[8],5%
same,Population Mitochondria Different-Phenotype (%),[8],3%
same,Population Mitotic Cells (%),[8],76%
same,Population Normal (%),[8],96%
same,Population Pyknosed Nuclei (%),[8],12%
same,Population Tubulin-Different-Phenotype (%),[8],33%
same,Total Cell Count,[8],105
same,Population Apoptotic (%),[9],75%
same,Population Fragmented Nuclei (%),[9],15%
same,Population Healthy Nuclei (%),[9],72%
same,Population Hoechst High Intensity Objects (%),[9],5%
same,Population Membrane Permeable-Phenotype (%),[9],2%
same,Population Mitochondria Different-Phenotype (%),[9],3%
same,Population Mitotic Cells (%),[9],25%
same,Population Normal (%),[9],94%
same,Population Pyknosed Nuclei (%),[9],12%
same,Population Tubulin-Different-Phenotype (%),[9],24%
same,Total Cell Count,[9],134
same,Population Apoptotic (%),[10],39%
same,Population Fragmented Nuclei (%),[10],27%
same,Population Healthy Nuclei (%),[10],55%
same,Population Hoechst High Intensity Objects (%),[10],8%
same,Population Membrane Permeable-Phenotype (%),[10],9%
same,Population Mitochondria Different-Phenotype (%),[10],5%
same,Population Mitotic Cells (%),[10],60%
same,Population Normal (%),[10],91%
same,Population Pyknosed Nuclei (%),[10],16%
same,Population Tubulin-Different-Phenotype (%),[10],46%
same,Total Cell Count,[10],149
same,Population Apoptotic (%),[11],80%
same,Population Fragmented Nuclei (%),[11],19%
same,Population Healthy Nuclei (%),[11],70%
same,Population Hoechst High Intensity Objects (%),[11],3%
same,Population Membrane Permeable-Phenotype (%),[11],0%
same,Population Mitochondria Different-Phenotype (%),[11],3%
same,Population Mitotic Cells (%),[11],20%
same,Population Normal (%),[11],96%
same,Population Pyknosed Nuclei (%),[11],10%
same,Population Tubulin-Different-Phenotype (%),[11],34%
same,Total Cell Count,[11],147
same,Population Apoptotic (%),[12],54%
same,Population Fragmented Nuclei (%),[12],34%
same,Population Healthy Nuclei (%),[12],54%
same,Population Hoechst High Intensity Objects (%),[12],4%
same,Population Membrane Permeable-Phenotype (%),[12],3%
same,Population Mitotic Cells (%),[12],45%
same,Population Normal (%),[12],95%
same,Population Tubulin-Different-Phenotype (%),[12],50%
same,Total Cell Count,[12],111
N[C@@]1(C(=O)O)CO[C@H]2[C@H](C(=O)O)[C@H]21 [LY-379268],Population Apoptotic (%),[1],22%
same,Population Fragmented Nuclei (%),[1],17%
same,Population Healthy Nuclei (%),[1],70%
same,Population Hoechst High Intensity Objects (%),[1],1%
same,Population Membrane Permeable-Phenotype (%),[1],0%
same,Population Mitochondria Different-Phenotype (%),[1],2%
same,Population Mitotic Cells (%),[1],77%
same,Population Normal (%),[1],98%
same,Population Pyknosed Nuclei (%),[1],11%
same,Population Tubulin-Different-Phenotype (%),[1],25%
same,Total Cell Count,[1],156
same,Population Apoptotic (%),[2],44%
same,Population Fragmented Nuclei (%),[2],33%
same,Population Healthy Nuclei (%),[2],43%
same,Population Hoechst High Intensity Objects (%),[2],10%
same,Population Membrane Permeable-Phenotype (%),[2],5%
same,Population Mitochondria Different-Phenotype (%),[2],1%
same,Population Mitotic Cells (%),[2],55%
same,Population Normal (%),[2],89%
same,Population Pyknosed Nuclei (%),[2],22%
same,Population Tubulin-Different-Phenotype (%),[2],45%
same,Total Cell Count,[2],145
same,Population Apoptotic (%),[3],29%
same,Population Fragmented Nuclei (%),[3],15%
same,Population Healthy Nuclei (%),[3],69%
same,Population Hoechst High Intensity Objects (%),[3],3%
same,Population Membrane Permeable-Phenotype (%),[3],0%
same,Population Mitochondria Different-Phenotype (%),[3],3%
same,Population Mitotic Cells (%),[3],70%
same,Population Normal (%),[3],96%
same,Population Pyknosed Nuclei (%),[3],14%
same,Population Tubulin-Different-Phenotype (%),[3],19%
same,Total Cell Count,[3],187
same,Population Apoptotic (%),[4],21%
same,Population Healthy Nuclei (%),[4],51%
same,Population Membrane Permeable-Phenotype (%),[4],4%
same,Population Mitochondria Different-Phenotype (%),[4],1%
same,Population Mitotic Cells (%),[4],78%
same,Population Pyknosed Nuclei (%),[4],33%
same,Population Tubulin-Different-Phenotype (%),[4],47%
same,Total Cell Count,[4],128
same,Population Apoptotic (%),[5],36%
same,Population Fragmented Nuclei (%),[5],16%
same,Population Healthy Nuclei (%),[5],70%
same,Population Hoechst High Intensity Objects (%),[5],0%
same,Population Membrane Permeable-Phenotype (%),[5],0%
same,Population Mitochondria Different-Phenotype (%),[5],5%
same,Population Mitotic Cells (%),[5],63%
same,Population Normal (%),[5],99%
same,Population Pyknosed Nuclei (%),[5],12%
same,Population Tubulin-Different-Phenotype (%),[5],23%
same,Total Cell Count,[5],152
same,Population Apoptotic (%),[6],47%
same,Population Fragmented Nuclei (%),[6],40%
same,Population Healthy Nuclei (%),[6],41%
same,Population Hoechst High Intensity Objects (%),[6],10%
same,Population Membrane Permeable-Phenotype (%),[6],4%
same,Population Mitochondria Different-Phenotype (%),[6],10%
same,Population Mitotic Cells (%),[6],52%
same,Population Normal (%),[6],89%
same,Population Pyknosed Nuclei (%),[6],18%
same,Population Tubulin-Different-Phenotype (%),[6],60%
same,Total Cell Count,[6],125
same,Population Apoptotic (%),[7],66%
same,Population Fragmented Nuclei (%),[7],14%
same,Population Healthy Nuclei (%),[7],75%
same,Population Hoechst High Intensity Objects (%),[7],5%
same,Population Membrane Permeable-Phenotype (%),[7],0%
same,Population Mitochondria Different-Phenotype (%),[7],3%
same,Population Mitotic Cells (%),[7],33%
same,Population Normal (%),[7],94%
same,Population Pyknosed Nuclei (%),[7],10%
same,Population Tubulin-Different-Phenotype (%),[7],19%
same,Total Cell Count,[7],189
same,Population Apoptotic (%),[8],22%
same,Population Fragmented Nuclei (%),[8],17%
same,Population Healthy Nuclei (%),[8],53%
same,Population Hoechst High Intensity Objects (%),[8],6%
same,Population Membrane Permeable-Phenotype (%),[8],2%
same,Population Mitochondria Different-Phenotype (%),[8],0%
same,Population Mitotic Cells (%),[8],77%
same,Population Normal (%),[8],93%
same,Population Pyknosed Nuclei (%),[8],28%
same,Population Tubulin-Different-Phenotype (%),[8],44%
same,Total Cell Count,[8],133
same,Population Apoptotic (%),[9],76%
same,Population Fragmented Nuclei (%),[9],22%
same,Population Healthy Nuclei (%),[9],68%
same,Population Hoechst High Intensity Objects (%),[9],3%
same,Population Membrane Permeable-Phenotype (%),[9],0%
same,Population Mitochondria Different-Phenotype (%),[9],5%
same,Population Mitotic Cells (%),[9],23%
same,Population Normal (%),[9],96%
same,Population Pyknosed Nuclei (%),[9],8%
same,Population Tubulin-Different-Phenotype (%),[9],26%
same,Total Cell Count,[9],156
same,Population Apoptotic (%),[10],50%
same,Population Fragmented Nuclei (%),[10],33%
same,Population Healthy Nuclei (%),[10],55%
same,Population Hoechst High Intensity Objects (%),[10],11%
same,Population Membrane Permeable-Phenotype (%),[10],4%
same,Population Mitochondria Different-Phenotype (%),[10],7%
same,Population Mitotic Cells (%),[10],50%
same,Population Normal (%),[10],88%
same,Population Pyknosed Nuclei (%),[10],11%
same,Population Tubulin-Different-Phenotype (%),[10],59%
same,Total Cell Count,[10],136
same,Population Apoptotic (%),[11],62%
same,Population Fragmented Nuclei (%),[11],14%
same,Population Healthy Nuclei (%),[11],72%
same,Population Hoechst High Intensity Objects (%),[11],1%
same,Population Membrane Permeable-Phenotype (%),[11],0%
same,Population Mitochondria Different-Phenotype (%),[11],0%
same,Population Mitotic Cells (%),[11],37%
same,Population Normal (%),[11],98%
same,Population Pyknosed Nuclei (%),[11],13%
same,Population Tubulin-Different-Phenotype (%),[11],19%
same,Total Cell Count,[11],179
same,Population Apoptotic (%),[12],42%
same,Population Fragmented Nuclei (%),[12],27%
same,Population Healthy Nuclei (%),[12],56%
same,Population Hoechst High Intensity Objects (%),[12],7%
same,Population Membrane Permeable-Phenotype (%),[12],10%
same,Population Mitochondria Different-Phenotype (%),[12],5%
same,Population Mitotic Cells (%),[12],57%
same,Population Normal (%),[12],92%
same,Population Pyknosed Nuclei (%),[12],16%
same,Population Tubulin-Different-Phenotype (%),[12],47%
same,Total Cell Count,[12],140
